According to ChEMBL document CHEMBL4402603, “Structure-Activity Relationship of SPOP Inhibitors against Kidney Cancer” (J Med Chem, 2020):
The source made the active and inactive calls. No cut-off for these calls is given here.

Columns and labels:
A498 [1] = assay: Antiproliferative activity against human A498 cells assessed as reduction in cell viability at 30 uM incubated for 72 hrs by MTT assay relative to control; format: functional; settings: A498, 72 h
Outline: (§1)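 MTT read-out. Cells seeded at 1,000-2,200/well, grown 12 hr at 37 °C, then compound added for 72 hr. MTT for 4 hr, formazan dissolved in DMSO, absorbance at 490 nm. Untreated-cell OD taken as 100% proliferation; inhibition reported at 30 μM.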

OS-RC-2 [2] = assay: Antiproliferative activity against human OS-RC2 cells assessed as reduction in cell viability incubated for 72 hrs by MTT assay; format: functional, cell-based; settings: OS-RC-2, 72 h
Outline: (§2)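 MTT read-out. Cells seeded at 1,000-2,200/well, grown 12 hr at 37 °C before compound, then exposed 72 hr. MTT for 4 hr, formazan dissolved in DMSO, A490 read. Untreated cells = 100% proliferation. IC50 quantitated; mean ± SD, n = 3.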

A498 [3] = assay: Antiproliferative activity against human A498 cells assessed as reduction in cell viability incubated for 72 hrs by MTT assay; format: functional, cell-based; settings: A498, 72 h; outline: as §2
[4] = target: Speckle-type POZ protein (Homo sapiens) (UniProt O43791); assay: Inhibition of SPOP signalling in human OS-RC2 cells assessed as accumulation of PTEN at 5 to 15 uM incubated for 12 hrs by Western blot analysis; format: cell-based
Chain of Speckle-type POZ protein (Homo sapiens) (O43791 whole entry, the tested form may be a part): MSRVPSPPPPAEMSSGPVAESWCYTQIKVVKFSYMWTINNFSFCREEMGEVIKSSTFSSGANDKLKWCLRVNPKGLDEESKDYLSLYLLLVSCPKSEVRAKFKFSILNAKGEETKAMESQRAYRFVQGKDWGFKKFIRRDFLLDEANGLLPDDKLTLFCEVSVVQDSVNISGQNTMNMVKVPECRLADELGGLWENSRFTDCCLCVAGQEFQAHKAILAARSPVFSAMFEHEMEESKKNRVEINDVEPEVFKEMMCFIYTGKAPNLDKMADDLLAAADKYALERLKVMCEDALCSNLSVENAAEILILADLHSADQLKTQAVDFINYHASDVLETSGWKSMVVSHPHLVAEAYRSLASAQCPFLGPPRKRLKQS

[5] = target: Speckle-type POZ protein (Homo sapiens) (UniProt O43791); assay: Binding affinity to recombinant N-terminal GST/His-tagged MATH binding domain SPOP (unknown origin) expressed in Escherichia coli BL21 (DE3) assessed as change in melting temperature at 20 fold compound incubated for 15 mins by nano differential scanning fluorimetry (reference value: -3.8 degreeC)
[6] = target: Speckle-type POZ protein (Homo sapiens) (UniProt O43791); assay: Binding affinity to recombinant N-terminal GST/His-tagged SPOP (unknown origin) MATH binding domain expressed in Escherichia coli BL21 (DE3) assessed as change in melting temperature at 5 fold compound by SYPRO Orange dye based differential scanning fluorimetry (reference value: -1.7 degreeC)
OS-RC-2 [7] = assay: Antiproliferative activity against human OS-RC2 cells assessed as reduction in cell viability at 30 uM incubated for 72 hrs by MTT assay relative to control; format: functional; settings: OS-RC-2, 72 h; outline: as §1
[8] = target: Speckle-type POZ protein (Homo sapiens) (UniProt O43791); assay: Binding affinity to recombinant N-terminal GST/His-tagged MATH binding domain SPOP (unknown origin) expressed in Escherichia coli BL21 (DE3) assessed as change in melting temperature at 10 fold compound incubated for 15 mins by nano differential scanning fluorimetry (reference value: -1.7 degreeC)
[9] = Solubility of compound in cell culture medium in presence of 0.2 % DMSO; format: physicochemical
Outline: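 Solubility determined in cell culture medium containing 0.2% DMSO.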

A498 [10] = assay: Inhibition of colony formation in human A498 cells at 1 to 5 uM incubated for 12 days by crystal violet dye based assay; format: functional, cell-based
Outline: (§3)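 Cells seeded at 1,000/well, grown 12 days at 37 °C, 5% CO2, medium renewed every 3 days. Fixed with 10% acetic acid/10% methanol for 15 min, stained with 1% crystal violet for 10 min.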

OS-RC-2 [11] = assay: Inhibition of colony formation in human OS-RC2 cells at 1 to 5 uM incubated for 12 days by crystal violet dye based assay; format: functional, cell-based; outline: as §3
[12] = target: Speckle-type POZ protein (Homo sapiens) (UniProt O43791); assay: Binding affinity to recombinant N-terminal GST/His-tagged SPOP (unknown origin) MATH binding domain expressed in Escherichia coli BL21 (DE3) assessed as change in melting temperature at 10 fold compound by SYPRO Orange dye based differential scanning fluorimetry (reference value: -1.7 degreeC)
[13] = target: Speckle-type POZ protein (Homo sapiens) (UniProt O43791); assay: Binding affinity to recombinant N-terminal GST/His-tagged SPOP (unknown origin) MATH binding domain expressed in Escherichia coli BL21 (DE3) assessed as change in melting temperature at 1 fold compound by SYPRO Orange dye based differential scanning fluorimetry (reference value: -1.7 degreeC)

| SMILES | inhibition [4] | ΔTm [5] [°C] | ΔTm [6] [°C] | ΔTm [8] [°C] | solubility [9] [µM] | ΔTm [12] [°C] | ΔTm [13] [°C] | inhibition at 30 µM (A498 [1]) [%] | IC50 (OS-RC-2 [2]) [µM] | IC50 (A498 [3]) [µM] | inhibition at 30 µM (OS-RC-2 [7]) [%] | inhibition (A498 [10]) | inhibition (OS-RC-2 [11]) |
| --- | --- | --- | --- | --- | --- | --- | --- | --- | --- | --- | --- | --- | --- |
| Cc1cccn2c(=O)c3cc(C(=O)NCCCN4CCOCC4)c(=N)n(CCc4cccs4)c3nc12 | Active | 5.1 | – | 3.2 | – | – | – | 90 | 7.6 | 2.6 | 82 | – | – |
| COc1ccc(CCNC(=O)c2cc3c(=O)n4cccc(C)c4nc3n(CCc3cccs3)c2=N)cc1 | Active | – | – | – | 2.5 to 5 | – | – | 87 | 4.2 | 2.8 | 75 | Active | Active |
| Cc1cccn2c(=O)c3cc(C(=O)NCc4cccnc4)c(=N)n(CCCN4CCOCC4)c3nc12 | – | 0.2 | 0.3 | 0 | – | 0.3 | 0 | – | > 50 | > 50 | – | – | – |
| Cc1cccn2c(=O)c3cc(C(=O)NC4CCCCC4)c(=N)n(CCc4cccs4)c3nc12 | Active | 2.7 | – | 2.7 | – | – | – | 90 | 5.9 | 6.3 | 90 | – | – |

Second part, led by results:

| inhibition [4] | ΔTm [5] [°C] | ΔTm [6] [°C] | ΔTm [8] [°C] | solubility [9] [µM] | ΔTm [12] [°C] | ΔTm [13] [°C] | SMILES | inhibition at 30 µM (A498 [1]) [%] | IC50 (OS-RC-2 [2]) [µM] | IC50 (A498 [3]) [µM] | inhibition at 30 µM (OS-RC-2 [7]) [%] | inhibition (A498 [10]) | inhibition (OS-RC-2 [11]) |
| --- | --- | --- | --- | --- | --- | --- | --- | --- | --- | --- | --- | --- | --- |
| Active | 5.3 | 4 | 3.7 | – | – | – | Cc1cccn2c(=O)c3cc(C(=O)NCCCN4CCOCC4)c(=N)n(CCc4cccc(F)c4)c3nc12 | 89 | 4.6 | 2.4 | 92 | – | – |
| – | 4 | 3 | 2.8 | 30 to 45 | – | – | Cc1cccn2c(=O)c3cc(C(=O)NCCCN4CCOCC4)c(=N)n(CCc4ccccc4)c3nc12 | 88 | 5.8 | 2.7 | 90 | Active | Active |
| – | 3.6 | 2.7 | 2.5 | – | – | – | COc1ccc(CCn2c(=N)c(C(=O)NCCCN3CCOCC3)cc3c(=O)n4cccc(C)c4nc32)cc1 | 90 | 6.5 | 2.8 | 88 | – | – |
| – | 3.5 | 1.3 | 2.3 | 5 to 10 | – | – | Cc1cccn2c(=O)c3cc(C(=O)NCCCN4CCOCC4)c(=N)n(CCc4ccc(Br)cc4)c3nc12 | 89 | 5 | 3 | 96 | Active | Active |
